Laboratory results as given in ChEMBL document CHEMBL2016576, “Design, synthesis and structure-activity-relationship of 1,5-tetrahydronaphthyridines as CETP inhibitors” (Bioorg Med Chem Lett, 2012).

Key:
[1] = biological target: T1, Cholesteryl ester transfer protein (Homo sapiens, UniProt P11597); experiment: Inhibition of CETP in human plasma assessed as reduction in fluorescent intensity by fluorescence analysis
T1 sequence (P11597 whole entry): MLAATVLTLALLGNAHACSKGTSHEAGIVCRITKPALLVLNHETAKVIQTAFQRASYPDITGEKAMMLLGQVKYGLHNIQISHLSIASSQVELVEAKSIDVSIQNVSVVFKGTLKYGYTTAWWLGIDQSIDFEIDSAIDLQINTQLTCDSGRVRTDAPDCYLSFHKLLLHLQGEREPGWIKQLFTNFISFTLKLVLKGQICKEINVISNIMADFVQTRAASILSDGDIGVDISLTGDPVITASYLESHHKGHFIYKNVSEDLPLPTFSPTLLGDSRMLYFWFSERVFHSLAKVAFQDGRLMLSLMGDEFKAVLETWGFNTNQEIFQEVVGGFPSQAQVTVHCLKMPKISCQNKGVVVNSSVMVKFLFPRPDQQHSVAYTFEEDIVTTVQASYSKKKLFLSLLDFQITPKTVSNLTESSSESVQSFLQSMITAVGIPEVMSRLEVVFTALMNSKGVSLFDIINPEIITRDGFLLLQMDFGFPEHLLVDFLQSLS

[2] = Oral bioavailability in beagle dog at 3 mg/kg after 72 hrs; type: ADME, organism-based, Canis lupus familiaris; conditions: in vivo
cortisol synthase mRNA = experiment: Induction of cortisol synthase mRNA level in human NCI-H295 cells by in vitro branched DNA method relative to control; type: cell-based; conditions: read-out: FC
Procedure, shortened: (§1)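 Human adrenal H295 cells were assayed in vitro. CYP11B2 (aldosterone synthase) and CYP11B1 (cortisol synthase) mRNA were quantified by branched DNA, and induction was expressed relative to untreated control.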

[3] = system: aldosterone synthase mRNA; experiment: Induction of aldosterone synthase mRNA level in human NCI-H295 cells by in vitro branched DNA method relative to control; type: cell-based; conditions: read-out: FC; procedure, shortened: as §1
Mus musculus [4] = experiment: Increase in HDL-cholesterol level in transgenic mouse harboring human CETP/human ApoA1 gene at 30 mg/kg, po measured after 8 hrs; type: functional
Procedure, shortened: (§2)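 Male hCETP/hApoA1 heterozygous dual transgenic mice given 30 mg/Kg orally in corn oil (79.5%)/oleic acid (20%)/labrafil (0.5%); blood taken over an 8 h time course; serum tested ex vivo for CETP activity and in vivo serum HDL-c measured.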

[5] = Clearance in Sprague-Dawley rat at 1 mg/kg, iv and 3 mg/kg, po after 72 hrs; type: ADME, organism-based; conditions: in vivo
[6] = Oral bioavailability in cynomolgus monkey at 3 mg/kg after 72 hrs; type: ADME, organism-based, Macaca fascicularis; conditions: in vivo
Mus musculus [7] = experiment: Ex-vivo inhibition of CETP activity in transgenic mouse harboring human CETP/human ApoA1 gene at 30 mg/kg, po measured after 8 hrs; type: functional; procedure, shortened: as §2
[8] = Oral bioavailability in Sprague-Dawley rat at 3 mg/kg after 72 hrs; type: ADME, organism-based; conditions: in vivo
[9] = Clearance in cynomolgus monkey at 1 mg/kg, iv and 3 mg/kg, po after 72 hrs; type: ADME, organism-based, Macaca fascicularis; conditions: in vivo
[10] = Clearance in beagle dog at 1 mg/kg, iv and 3 mg/kg, po after 72 hrs; type: ADME, organism-based, Canis lupus familiaris; conditions: in vivo
[11] = Induction of cortisol synthase mRNA level in human NCI-H295 cells by in vitro branched DNA method; type: cell-based

IC50 [1]	bioavailability [2]	fold induction (cortisol synthase mRNA)	fold induction [3]	clearance [5]	bioavailability [6]	bioavailability [8]	clearance [9]	clearance [10]	SMILES	Activity (Mus musculus [4])	inhibition in vivo at 30 mg/kg (Mus musculus [7])	Activity [11]
23 nM	49%	10	10	5.5 mL/min/kg	18%	31%	0.7 mL/min/kg	1.5 mL/min/kg	CC[C@@H]1C[C@H](N(Cc2cc(C(F)(F)F)cc(C(F)(F)F)c2)c2nnn(C)n2)c2nc(C(F)(F)F)ccc2N1C(=O)OC(C)C	134%	91.6%	–
22 nM	–	–	–	16.4 mL/min/kg	32%	18%	2.2 mL/min/kg	–	CC[C@@H]1C[C@H](N(Cc2cc(C(F)(F)F)cc(C(F)(F)F)c2)c2nnn(C)n2)c2nc(C)ccc2N1C(=O)OC(C)C	147.8%	105%	–
–	–	–	–	–	–	–	–	–	CCOC(=O)N1c2ccc(C(F)(F)F)cc2[C@@H](N(Cc2cc(C(F)(F)F)cc(C(F)(F)F)c2)C(=O)OC)C[C@H]1CC [TORCETRAPIB]	–	–	Toxic
